In ChEMBL document CHEMBL4406880, “Design, synthesis, and bioactivity of dihydropyrimidine derivatives as kinesin spindle protein inhibitors” (Bioorg Med Chem, 2019):

Tests used:
Assay type in all cases: functional
[1] = system: SK-MEL-28; experiment: Growth inhibition of human SK-MEL-28 cells assessed as cell viability at 0.1 uM incubated for 48 hrs by sulforhodamine B assay; conditions: SK-MEL-28, 48 h, read-out: Activity
[2] = system: SF-295; experiment: Growth inhibition of human SF295 cells assessed as cell viability at 100 uM incubated for 48 hrs by sulforhodamine B assay; conditions: SF-295, 48 h, read-out: Activity
[3] = system: OVCAR-8; experiment: Growth inhibition of human OVCAR8 cells assessed as cell viability at 100 uM incubated for 48 hrs by sulforhodamine B assay; conditions: OVCAR-8, 48 h, read-out: Activity
[4] = system: SN12C; experiment: Growth inhibition of human SN12C cells assessed as cell viability at 0.1 uM incubated for 48 hrs by sulforhodamine B assay; conditions: read-out: Activity
[5] = system: RXF 393; experiment: Growth inhibition of human RXF393 cells assessed as cell viability at 1 uM incubated for 48 hrs by sulforhodamine B assay; conditions: RXF 393, 48 h, read-out: Activity
[6] = system: OVCAR-4; experiment: Growth inhibition of human OVCAR4 cells assessed as cell viability at 0.1 uM incubated for 48 hrs by sulforhodamine B assay; conditions: OVCAR-4, 48 h, read-out: Activity
[7] = system: Malme-3M; experiment: Growth inhibition of human MALME-3M cells incubated for 48 hrs by sulforhodamine B assay
Procedure, shortened: (§1)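 NCI-60 five-dose SRB assay in RPMI 1640 with 5% FBS, 37 °C, 5% CO2. Compound given at five tenfold dilutions, 0.01–100 µM, for 48 h. Adherent cells fixed with TCA, suspension cells with 16% final TCA. Bound SRB read at 515 nm and growth calculated against time-zero and untreated controls. GI50 taken from dose–response curves as the concentration giving a 50% decrease in net cell growth.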

[8] = system: SR; experiment: Growth inhibition of human SR cells incubated for 48 hrs by sulforhodamine B assay
Procedure, shortened: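 NCI-60 five-dose SRB assay. Cells were exposed for 48 h to tenfold dilutions of 0.01, 0.1, 1, 10 and 100 µM, in RPMI 1640 with 5% FBS. Plates fixed with TCA at the time of drug addition served as the time-zero reference. GI50 is the concentration giving a 50% reduction in net growth. TGI is total growth inhibition. LC50 is a net 50% loss of the initial cells.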

[9] = system: SNB-75; experiment: Cell cycle arrest in human SNB75 cells assessed as accumulation in preG1 phase at 2 uM incubated for 24 hrs by propidium iodide based flow cytometry (reference value: 1.85 %)
Procedure, shortened: (§2)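 SNB-75 cells were exposed to 2 µM for 24 h at 37 °C, 5% CO2, then washed with PBS and fixed in 70% ethanol on ice for 15 min. They were stained 1 h at room temperature with 50 µg/mL propidium iodide, 0.1 mg/mL RNase A and 0.05% Triton X-100. DNA content was read by flow cytometry to give the % of cells in pre-G1, G0/G1, S and G2/M.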

[10] = system: HL-60(TB); experiment: Growth inhibition of human HL-60(TB) cells incubated for 48 hrs by sulforhodamine B assay; conditions: HL-60, 48 h
Procedure, shortened: (§3)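 NCI-60 five-dose assay, SRB end-point, same culture conditions. Compound is tested at tenfold dilutions of 0.01, 0.1, 1, 10 and 100 µM for 48 h at 37 °C, with DMSO/PBS vehicle controls. Percentage growth at each concentration is taken against untreated cells and a time-zero plate. GI50 is 50% net growth decrease, TGI is total growth inhibition, and LC50 is 50% loss of initial cells.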

[11] = system: Malme-3M; experiment: Growth inhibition of human MALME-3M cells assessed as cell viability at 0.001 uM incubated for 48 hrs by sulforhodamine B assay relative to control; conditions: read-out: Activity
[12] = system: MOLT-4; experiment: Growth inhibition of human MOLT4 cells incubated for 48 hrs by sulforhodamine B assay; conditions: MOLT-4, 48 h; procedure, shortened: as §1
[13] = system: SK-MEL-2; experiment: Growth inhibition of human SK-MEL-2 cells assessed as cell viability at 0.001 uM incubated for 48 hrs by sulforhodamine B assay relative to control; conditions: SK-MEL-2, 48 h, read-out: Activity
[14] = system: SR; experiment: Growth inhibition of human SR cells assessed as cell viability at 100 uM incubated for 48 hrs by sulforhodamine B assay; conditions: read-out: Activity
[15] = system: HL-60(TB); experiment: Growth inhibition of human HL-60(TB) cells assessed as cell viability at 100 uM incubated for 48 hrs by sulforhodamine B assay; conditions: HL-60, 48 h, read-out: Activity; procedure, shortened: as §3
[16] = system: SK-MEL-28; experiment: Growth inhibition of human SK-MEL-28 cells assessed as cell viability at 0.001 uM incubated for 48 hrs by sulforhodamine B assay relative to control; conditions: SK-MEL-28, 48 h, read-out: Activity
[17] = system: COLO 205; experiment: Growth inhibition of human COLO205 cells assessed as cell viability at 100 uM incubated for 48 hrs by sulforhodamine B assay; conditions: COLO 205, 48 h, read-out: Activity
[18] = system: SK-OV-3; experiment: Growth inhibition of human SKOV3 cells assessed as cell viability at 0.1 uM incubated for 48 hrs by sulforhodamine B assay; conditions: SK-OV-3, 48 h, read-out: Activity
[19] = system: UACC-62; experiment: Growth inhibition of human UACC62 cells assessed as cell viability at 1 uM incubated for 48 hrs by sulforhodamine B assay; conditions: UACC-62, 48 h, read-out: Activity
[20] = system: SF-295; experiment: Growth inhibition of human SF295 cells assessed as cell viability at 0.001 uM incubated for 48 hrs by sulforhodamine B assay relative to control; conditions: SF-295, 48 h, read-out: Activity
[21] = system: SF-295; experiment: Growth inhibition of human SF295 cells assessed as cell viability at 1 uM incubated for 48 hrs by sulforhodamine B assay; conditions: SF-295, 48 h, read-out: Activity
[22] = system: 786-0; experiment: Growth inhibition of human 786-0 cells assessed as cell viability at 100 uM incubated for 48 hrs by sulforhodamine B assay; conditions: 786-0, 48 h, read-out: Activity
Procedure, shortened: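 NCI-60 five-dose mode: five tenfold dilutions (0.01, 0.1, 1, 10, 100 µM) are applied for 48 h to cells in RPMI 1640 with 5% FBS at 37 °C. Endpoint is TCA fixation with sulforhodamine B read at 515 nm. % growth comes from the 0 h and control absorbances. GI50 is the concentration giving a 50% reduction in net cell growth.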

[23] = system: SNB-75; experiment: Cell cycle arrest in human SNB75 cells assessed as accumulation in G2/M phase at 2 uM incubated for 24 hrs by propidium iodide based flow cytometry (reference value: 10.46 %); procedure, shortened: as §2
[24] = read-out: LC50 (the source's name)
[25] = read-out: pLC50 (the source's name) (converted)

CC1=C(C(=O)OCc2ccccc2)C(c2ccc3c(c2)OCO3)n2c(nc3ccccc32)N1 (racemic)
viability at 0.1 µM [1]: 93% | viability at 100 µM [2]: 8% | viability at 100 µM [3]: 14% | viability at 0.1 µM [4]: 95% | viability at 1 µM [5]: 7% | viability at 0.1 µM [6]: 90% | GI50 ([7]; read-out: GI50): 0.44 µM | LC50 ([7]; read-out: LC50): > 100 µM | TGI ([7]; read-out: TGI): > 100 µM | GI50 ([7]; read-out: pGI50 (converted)): 0.437 µM | LC50 ([7]; read-out: pLC50 (converted)): > 100 µM | TGI ([7]; read-out: pTGI): > 100 µM | GI50 ([8]; read-out: GI50): 1.71 µM | CC50 [8, 24]: > 100 µM | TGI ([8]; read-out: TGI): > 100 µM | GI50 ([8]; read-out: pGI50 (converted)): 1.7 µM | CC50 [8, 25]: > 100 µM | TGI ([8]; read-out: pTGI): > 100 µM | Activity [9]: 24.82% | GI50 ([10]; read-out: GI50): 0.34 µM | CC50 [10, 24]: > 100 µM | TGI ([10]; read-out: TGI): > 100 µM | GI50 ([10]; read-out: pGI50 (converted)): 0.339 µM | CC50 [10, 25]: > 100 µM | TGI ([10]; read-out: pTGI): > 100 µM | viability at 0.001 µM [11]: 94% | GI50 ([12]; read-out: GI50): 0.75 µM | CC50 [12, 24]: > 100 µM | TGI ([12]; read-out: TGI): > 100 µM | GI50 ([12]; read-out: pGI50 (converted)): 0.759 µM | CC50 [12, 25]: > 100 µM | TGI ([12]; read-out: pTGI): > 100 µM | viability at 0.001 µM [13]: 97% | viability at 100 µM [14]: 38% | viability at 100 µM [15]: 9% | viability at 0.001 µM [16]: 98% | viability at 100 µM [17]: 39% | viability at 0.1 µM [18]: 97% | viability at 1 µM [19]: 29% | viability at 0.001 µM [20]: 87% | viability at 1 µM [21]: 16% | viability at 100 µM [22]: 22% | Activity [23]: 37.59%
